The text below walks through data of ChEMBL document CHEMBL1144694, “Identification of 4-(4-aminopiperidin-1-yl)-7H-pyrrolo[2,3-d]pyrimidines as selective inhibitors of protein kinase B through fragment elaboration” (J Med Chem, 2008).

The nature of data set [1]: Growth inhibition of human PC3M cells by SRB assay. The conditions noted are these: PC-3M. It is filed as functional, cell-based. In general terms: Sulforhodamine B stains cellular protein and so reports cell mass.
A short description of data set [2]: Inhibition of recombinant catalytic subunit PKA by radiometric filter binding assay.
The nature of data set [3]: Selectivity for PKBbeta over PKA.
For data set [4], the target named is RAC-beta serine/threonine-protein kinase (Homo sapiens, UniProt P31751). As to the kind of experiment: Inhibition of PKBbeta recombinant by radiometric filter binding assay.
Data set [5] is described as follows: Growth inhibition of human U87MG cells by SRB assay. It is filed as functional, cell-based, U-87MG ATCC. The note with it: U-87 MG.
For data set [6], the system named is Mus musculus. The experiment in a line: Clearance in BALB/c mouse plasma at 25 mg/kg, iv. It is filed as ADME, organism-based. On the set-up: dose 25 mg/kg, route intravenous. The conditions noted are these: in vivo. A digest of the protocol:
(§1)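 Female BALB/c mice dosed at 25 mg kg^-1 intravenously or orally, compound in 10% DMSO 0.1% Tween-20 in saline. Plasma concentrations measured over time to derive T1/2, Tmax, Cmax, AUC, Vss and plasma clearance.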

Data set [7] in a line: Oral bioavailability in BALB/c mouse at 25 mg/kg. It is filed as ADME, organism-based. The note with it: in vivo.
A short description of data set [8]: AUC in BALB/c mouse at 25 mg/kg, iv. It is filed as ADME, organism-based. Also noted: dose 25 mg/kg, route intravenous. The conditions noted are these: plasma. A digest of the protocol:
as §1

Data set [9] concerns the target T1, Ribosomal protein S6 kinase beta-1 (Homo sapiens, UniProt P23443). As to the kind of experiment: Inhibition of p70S6K by radiometric filter binding assay. A digest of the protocol: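 IC50 for p70S6K kinase activity measured in a radiometric filter binding assay.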
Target sequence in this assay (P23443 whole entry): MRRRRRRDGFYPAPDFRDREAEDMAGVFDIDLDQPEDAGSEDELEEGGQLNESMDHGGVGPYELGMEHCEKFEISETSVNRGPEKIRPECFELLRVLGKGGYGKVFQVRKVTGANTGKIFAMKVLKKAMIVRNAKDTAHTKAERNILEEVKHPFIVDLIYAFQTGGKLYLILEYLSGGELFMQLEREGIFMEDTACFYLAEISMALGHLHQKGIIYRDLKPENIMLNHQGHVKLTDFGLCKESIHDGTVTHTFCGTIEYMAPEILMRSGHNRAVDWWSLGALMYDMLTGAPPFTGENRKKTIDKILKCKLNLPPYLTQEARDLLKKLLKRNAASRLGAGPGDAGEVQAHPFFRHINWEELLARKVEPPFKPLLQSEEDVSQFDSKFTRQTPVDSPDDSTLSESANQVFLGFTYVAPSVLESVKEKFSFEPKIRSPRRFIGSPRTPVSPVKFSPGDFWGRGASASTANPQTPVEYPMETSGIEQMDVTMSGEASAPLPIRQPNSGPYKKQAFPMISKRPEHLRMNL
Data set [10] is described as follows: Tmax in BALB/c mouse at 25 mg/kg, po. It is filed as ADME, organism-based. Also noted: dose 25 mg/kg, route oral. The conditions noted are these: in vivo. The method, boiled down: as §1
Data set [11] can be described thus: Metabolic stability in human liver microsomes at 10 uM after 30 mins. It is filed as ADME, Microsome. The conditions noted are these: read-out: Stability. A digest of the protocol:
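Human liver microsomes with cofactors for phase I metabolism, compound at 10 µM for 30 min. Percent parent remaining measured by LC-MS/MS.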
A general note: Liver microsomes are a subcellular fraction often used to study metabolism.

A short description of data set [12]: Cmax in BALB/c mouse at 25 mg/kg, po. It is filed as ADME, organism-based. Also noted: dose 25 mg/kg, route oral. The note with it: in vivo. A digest of the protocol:
as §1

Data set [13] is described as follows: Half life in BALB/c mouse at 25 mg/kg, po. It is filed as ADME, organism-based. On the set-up: dose 25 mg/kg, route oral. The note with it: in vivo. A digest of the protocol:
as §1

Data set [14] can be described thus: Tmax in BALB/c mouse at 25 mg/kg, iv. It is filed as ADME, organism-based. On the set-up: dose 25 mg/kg, route intravenous. The note with it: in vivo. A digest of the protocol: as §1
Data set [15] relates to Mus musculus. As to the kind of experiment: Volume of distribution at steady state in BALB/c mouse at 25 mg/kg, iv. It is filed as ADME, organism-based. On the set-up: dose 25 mg/kg, route intravenous. The conditions noted are these: in vivo. A digest of the protocol: as §1
A short description of data set [16]: AUC in BALB/c mouse at 25 mg/kg, po. It is filed as ADME, organism-based. On the set-up: dose 25 mg/kg, route oral. The note with it: plasma. A digest of the protocol: as §1
The test system of data set [17] is Plasma. As to the kind of experiment: Drug level in BALB/c mouse plasma at 25 mg/kg, po. It is filed as ADME, organism-based. On the set-up: dose 25 mg/kg, route oral. The note with it: in vivo. The method, boiled down: as §1
The nature of data set [18]: Cmax in BALB/c mouse at 25 mg/kg, iv. It is filed as ADME, organism-based. On the set-up: dose 25 mg/kg, route intravenous. The conditions noted are these: in vivo. A digest of the protocol: as §1
Data set [19] deals with Mus musculus. As to the kind of experiment: Half life in BALB/c mouse at 25 mg/kg, iv. It is filed as ADME, organism-based. Also noted: dose 25 mg/kg, route intravenous. The conditions noted are these: in vivo. A digest of the protocol: as §1
Data set [20] in a line: Metabolic stability in BALB/c mouse liver microsomes at 10 uM after 30 mins. It is filed as ADME, Microsome. The conditions noted are these: read-out: Stability. A digest of the protocol: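 Incubated at 10 µM for 30 min in mouse liver microsomes competent for phase I and phase II metabolism. Parent remaining quantified by LC-MS/MS, with metabolite identification.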
For data set [21], the target named is Ribosomal protein S6 kinase alpha-2 (Homo sapiens) (UniProt Q15349). The experiment in a line: Inhibition of RSK2 at 1 uM. A digest of the protocol:
(§2)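 Screen against a panel of 21 kinases, percent inhibition at 1 µM compound.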

Data set [22] concerns the target Proto-oncogene tyrosine-protein kinase Src (Homo sapiens) (UniProt P12931). As to the kind of experiment: Inhibition of SRC at 1 uM. The method, boiled down:
as §2

The target in data set [23] is T1, Ribosomal protein S6 kinase beta-1. As to the kind of experiment: Inhibition of p70S6K at 1 uM. The method, boiled down:
as §2
Target sequence in this assay (P23443 whole entry, looked up): as the sequence (P23443 whole entry) above

Data set [24] addresses Rho-associated protein kinase 2 (Homo sapiens) (UniProt O75116). The experiment in a line: Inhibition of ROCK2 at 1 uM. The method, boiled down:
as §2

Data set [25] concerns the target T2, Serine/threonine-protein kinase Chk1 (Homo sapiens) (UniProt O14757).
T2 sequence (whole entry): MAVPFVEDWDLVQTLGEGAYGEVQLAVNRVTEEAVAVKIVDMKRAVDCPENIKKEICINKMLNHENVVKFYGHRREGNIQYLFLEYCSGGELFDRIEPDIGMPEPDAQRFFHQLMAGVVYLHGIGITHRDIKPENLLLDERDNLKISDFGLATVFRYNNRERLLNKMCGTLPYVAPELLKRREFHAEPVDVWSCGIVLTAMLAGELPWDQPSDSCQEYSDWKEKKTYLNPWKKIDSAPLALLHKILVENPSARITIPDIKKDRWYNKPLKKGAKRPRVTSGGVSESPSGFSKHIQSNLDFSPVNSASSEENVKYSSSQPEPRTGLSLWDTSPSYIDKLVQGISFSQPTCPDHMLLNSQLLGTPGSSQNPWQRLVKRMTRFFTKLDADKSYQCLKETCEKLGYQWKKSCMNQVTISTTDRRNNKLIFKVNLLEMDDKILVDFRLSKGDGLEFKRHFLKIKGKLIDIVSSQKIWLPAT
As to the kind of experiment: Inhibition of CHK1 at 1 uM. The method, boiled down: as §2

Data set [26] is described as follows: Inhibition of PKC at 1 uM. A digest of the protocol: as §2
The target in data set [27] is Receptor-type tyrosine-protein kinase FLT3 (Homo sapiens) (UniProt P36888). As to the kind of experiment: Inhibition of FLT3 at 1 uM. The method, boiled down: as §2
Data set [28] deals with Serine/threonine-protein kinase Chk2 (Homo sapiens) (UniProt O96017). The experiment in a line: Inhibition of CHK2 at 1 uM. A digest of the protocol:
as §2

RAC-beta serine/threonine-protein kinase, sequence (P31751 whole entry): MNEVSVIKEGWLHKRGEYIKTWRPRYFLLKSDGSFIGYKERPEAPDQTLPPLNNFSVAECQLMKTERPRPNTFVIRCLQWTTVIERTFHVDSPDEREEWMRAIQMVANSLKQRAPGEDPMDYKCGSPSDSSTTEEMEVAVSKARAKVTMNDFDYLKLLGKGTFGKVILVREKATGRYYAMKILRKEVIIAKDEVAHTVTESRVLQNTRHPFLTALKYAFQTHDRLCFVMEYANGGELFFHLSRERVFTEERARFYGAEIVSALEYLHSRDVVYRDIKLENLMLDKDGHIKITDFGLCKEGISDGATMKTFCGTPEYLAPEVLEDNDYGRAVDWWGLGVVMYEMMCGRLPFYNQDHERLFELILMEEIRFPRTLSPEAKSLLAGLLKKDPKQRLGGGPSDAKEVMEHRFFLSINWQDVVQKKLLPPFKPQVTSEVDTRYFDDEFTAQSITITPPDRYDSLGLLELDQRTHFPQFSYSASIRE
Proto-oncogene tyrosine-protein kinase Src (Homo sapiens), sequence (P12931 2-536 limits assumed): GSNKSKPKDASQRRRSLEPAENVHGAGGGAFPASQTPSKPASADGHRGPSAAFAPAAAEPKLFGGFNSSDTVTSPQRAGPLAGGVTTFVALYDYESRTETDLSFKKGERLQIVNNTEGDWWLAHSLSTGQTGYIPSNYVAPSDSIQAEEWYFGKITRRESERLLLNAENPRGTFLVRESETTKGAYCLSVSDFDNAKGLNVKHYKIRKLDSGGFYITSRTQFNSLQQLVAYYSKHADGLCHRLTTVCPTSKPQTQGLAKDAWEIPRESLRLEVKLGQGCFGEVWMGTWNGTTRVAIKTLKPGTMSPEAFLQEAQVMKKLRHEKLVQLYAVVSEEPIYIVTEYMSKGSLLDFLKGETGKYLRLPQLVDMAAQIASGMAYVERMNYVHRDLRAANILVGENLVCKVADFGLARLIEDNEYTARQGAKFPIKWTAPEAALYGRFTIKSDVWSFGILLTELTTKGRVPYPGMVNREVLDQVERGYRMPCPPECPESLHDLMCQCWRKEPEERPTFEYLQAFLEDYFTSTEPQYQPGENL
Serine/threonine-protein kinase Chk2 (Homo sapiens), sequence (O96017 whole entry): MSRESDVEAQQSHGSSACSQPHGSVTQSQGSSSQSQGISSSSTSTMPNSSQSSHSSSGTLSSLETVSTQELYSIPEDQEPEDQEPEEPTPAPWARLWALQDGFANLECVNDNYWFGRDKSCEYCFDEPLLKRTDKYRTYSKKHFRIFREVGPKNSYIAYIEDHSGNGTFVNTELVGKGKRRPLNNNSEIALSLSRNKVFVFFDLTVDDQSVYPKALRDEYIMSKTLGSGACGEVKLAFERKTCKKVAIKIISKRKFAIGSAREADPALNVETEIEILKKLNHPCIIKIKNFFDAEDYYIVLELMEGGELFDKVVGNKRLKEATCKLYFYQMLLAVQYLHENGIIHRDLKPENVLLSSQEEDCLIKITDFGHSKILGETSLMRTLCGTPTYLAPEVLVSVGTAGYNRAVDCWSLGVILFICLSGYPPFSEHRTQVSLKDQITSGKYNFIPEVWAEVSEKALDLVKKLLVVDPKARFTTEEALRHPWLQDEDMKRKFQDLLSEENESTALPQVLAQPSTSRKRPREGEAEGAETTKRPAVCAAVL
Ribosomal protein S6 kinase alpha-2 (Homo sapiens), sequence (Q15349 whole entry): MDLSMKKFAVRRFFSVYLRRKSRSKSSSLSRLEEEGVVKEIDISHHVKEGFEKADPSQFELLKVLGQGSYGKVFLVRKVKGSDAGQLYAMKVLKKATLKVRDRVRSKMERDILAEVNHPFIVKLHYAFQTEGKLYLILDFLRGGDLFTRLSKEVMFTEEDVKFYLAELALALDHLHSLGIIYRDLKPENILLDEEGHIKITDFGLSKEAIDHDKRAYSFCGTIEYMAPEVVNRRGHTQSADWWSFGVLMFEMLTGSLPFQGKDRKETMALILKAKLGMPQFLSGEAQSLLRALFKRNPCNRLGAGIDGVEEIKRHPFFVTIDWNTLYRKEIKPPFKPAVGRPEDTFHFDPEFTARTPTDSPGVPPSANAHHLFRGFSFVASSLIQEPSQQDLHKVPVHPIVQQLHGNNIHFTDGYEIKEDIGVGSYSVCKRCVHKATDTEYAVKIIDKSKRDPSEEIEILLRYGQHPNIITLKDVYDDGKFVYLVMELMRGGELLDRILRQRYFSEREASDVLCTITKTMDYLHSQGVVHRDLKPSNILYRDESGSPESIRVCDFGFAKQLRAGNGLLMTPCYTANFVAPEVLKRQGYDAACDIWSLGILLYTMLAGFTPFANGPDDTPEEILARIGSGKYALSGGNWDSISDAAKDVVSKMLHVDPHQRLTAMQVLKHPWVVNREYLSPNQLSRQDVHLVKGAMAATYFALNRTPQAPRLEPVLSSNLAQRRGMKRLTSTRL
Rho-associated protein kinase 2 (Homo sapiens), sequence (O75116 whole entry, looked up): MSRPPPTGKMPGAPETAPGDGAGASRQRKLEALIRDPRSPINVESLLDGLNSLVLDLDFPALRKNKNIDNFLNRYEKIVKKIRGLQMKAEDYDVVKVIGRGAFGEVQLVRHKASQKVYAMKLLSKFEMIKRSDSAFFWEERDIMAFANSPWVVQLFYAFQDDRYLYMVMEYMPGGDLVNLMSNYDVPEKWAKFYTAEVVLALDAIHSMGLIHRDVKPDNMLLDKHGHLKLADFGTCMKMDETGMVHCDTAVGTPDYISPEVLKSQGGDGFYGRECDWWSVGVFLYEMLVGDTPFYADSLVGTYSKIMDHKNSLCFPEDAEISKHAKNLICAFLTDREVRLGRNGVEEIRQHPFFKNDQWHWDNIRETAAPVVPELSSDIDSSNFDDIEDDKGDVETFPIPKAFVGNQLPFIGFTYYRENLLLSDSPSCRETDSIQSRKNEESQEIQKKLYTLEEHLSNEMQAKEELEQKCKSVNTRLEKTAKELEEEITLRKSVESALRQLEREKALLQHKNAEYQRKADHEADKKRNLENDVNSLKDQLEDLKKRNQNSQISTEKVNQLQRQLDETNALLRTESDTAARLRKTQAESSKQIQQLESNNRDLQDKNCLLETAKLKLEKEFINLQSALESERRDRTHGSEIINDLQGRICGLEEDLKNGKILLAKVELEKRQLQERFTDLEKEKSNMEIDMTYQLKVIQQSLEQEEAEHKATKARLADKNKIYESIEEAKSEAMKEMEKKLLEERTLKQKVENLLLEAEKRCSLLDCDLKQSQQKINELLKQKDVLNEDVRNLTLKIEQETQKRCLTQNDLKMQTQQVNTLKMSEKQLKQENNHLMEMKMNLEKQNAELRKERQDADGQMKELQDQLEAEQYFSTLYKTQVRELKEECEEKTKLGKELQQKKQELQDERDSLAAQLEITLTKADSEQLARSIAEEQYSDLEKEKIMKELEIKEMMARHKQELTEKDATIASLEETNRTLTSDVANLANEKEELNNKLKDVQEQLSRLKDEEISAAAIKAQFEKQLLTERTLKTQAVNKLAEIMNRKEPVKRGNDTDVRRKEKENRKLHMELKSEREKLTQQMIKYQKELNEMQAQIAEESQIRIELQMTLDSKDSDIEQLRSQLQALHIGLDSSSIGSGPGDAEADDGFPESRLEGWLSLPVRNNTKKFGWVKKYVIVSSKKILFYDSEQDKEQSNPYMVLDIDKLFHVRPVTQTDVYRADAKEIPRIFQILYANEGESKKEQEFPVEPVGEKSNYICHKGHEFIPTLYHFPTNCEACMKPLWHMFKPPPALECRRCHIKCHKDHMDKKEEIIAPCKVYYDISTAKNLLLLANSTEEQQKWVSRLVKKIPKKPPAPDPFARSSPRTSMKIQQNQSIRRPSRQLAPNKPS

`NC1(Cc2ccc(Cl)cc2)CCN(c2ncnc3[nH]cnc23)CC1`: the IC50 (usually the concentration that inhibits the measured activity by half) in data set [1] was above 50000 nM; in data set [2] it was 286 nM; in data set [4], 25 nM. In data set [3], the Selectivity ratio amounted to 11.

Consider `NC(c1ccc(Cl)cc1)C1CCN(c2ncnc3[nH]ccc23)CC1` (stereo not given), for which the IC50 in data set [1] amounted to 7400 nM; in [2], 54 nM; in data set [4], 25 nM; in [5] it was 6000 nM.

In the case of `NCC1(c2ccc(Cl)cc2)CCN(c2ncnc3[nH]cnc23)CC1`, the IC50 in data set [1] is 5700 nM; in [2], 3 nM; in data set [4], 16 nM.

As for `NCC1(Cc2ccc(Cl)cc2)CCN(c2ncnc3[nH]cnc23)CC1`, the IC50 in [1] is 20000 nM; in data set [2], 7 nM; in data set [4], 3 nM.

With `NC(c1ccccc1)C1CCN(c2ncnc3[nH]ccc23)CC1` (stereo not given), the IC50 in data set [1] is 38000 nM; in data set [2], 726 nM; in data set [4], 246 nM.

On to `NCC1(c2ccc(Cl)cc2)CCN(c2ccnc3[nH]ccc23)CC1`, for which the results for the IC50 in [1], in data set [2] and in data set [4] were 16000 nM, 3 nM and 25 nM, respectively.

Consider `NC(c1ccc(Cl)cc1)C1CCN(c2ccnc3[nH]ccc23)CC1` (stereo not given), for which the concentration for half-maximal inhibition (IC50) was found to be 5300 nM in data set [1], 3 nM in data set [2], 12 nM in data set [4] and 3500 nM in data set [5].

As to `NC1CCN(c2ncnc3[nH]ccc23)CC1`, the IC50 in [1] is 48000 nM; in data set [2], 1550 nM; in [4], 180 nM.

Take `NCC1CCN(c2ncnc3[nH]ncc23)CC1`: the IC50 in [1] was above 50000 nM; in data set [2], 2400 nM; in data set [4], 920 nM.

On to `NCC1CCN(c2ncnc3[nH]ccc23)CC1`, for which the IC50 in data set [1] is 32000 nM; in data set [2], 460 nM; in data set [4], 770 nM.

On to `NCC1(Cc2ccc(Cl)cc2)CCN(c2ncnc3[nH]ccc23)CC1`, for which the IC50 was determined as 15000 nM in data set [1], 9 nM in data set [2], 5 nM in [4] and 4300 nM in data set [5].

On to `Cc1nc2ncnc(N3CCC(N)CC3)c2[nH]1`, for which the IC50 in data set [4] is 110000 nM.

Consider `NC1(c2ccc(Cl)cc2)CCN(c2ncnc3[nH]ccc23)CC1`, for which the IC50 in data set [1] worked out at 8000 nM; in data set [2], 15 nM; in data set [4], 7 nM; in data set [5] it was 4700 nM.

`NC1(c2ccc(Cl)cc2)CCN(c2ncnc3[nH]cnc23)CC1`: the IC50 in data set [1] was above 50000 nM; in [2], 23 nM; in data set [4] it was 7 nM.

As for `NC1CCN(c2ncnc3[nH]ncc23)CC1`, the IC50 in data set [1] was 38000 nM; in data set [2], 7300 nM; in data set [4], 830 nM.

Take `c1nc(N2CCCCC2)c2nc[nH]c2n1`: in [4], the IC50 stood at 59000 nM.

As to `O=S(=O)(NCCNC/C=C/c1ccc(Br)cc1)c1cccc2cnccc12`, the IC50 in [1] came to 18000 nM; in [2], 5300 nM.

In the case of `NC1CCN(c2ccnc3[nH]ccc23)CC1`, the results for the IC50 in data set [1], in [2] and in data set [4] were 31000 nM, 1930 nM and 880 nM, respectively.

`NC1(Cc2ccc(Cl)cc2)CCN(c2ncnc3[nH]ccc23)CC1`: in data set [6], the clearance – broadly, the volume of plasma or blood freed of the substance per unit of time – was 0.325 L/h. Besides, the bioavailability (as a rule, the share of a dose that reaches the circulation, judged against a reference dose that is usually intravenous) in data set [7] came out at 8.5%. For the same molecule, the values for the AUC in data set [8] and in data set [16] were 4.62 µM·h and 0.392 µM·h, respectively. Further, the concentration for half-maximal inhibition (IC50) in data set [9] stood at 120 nM; in data set [1] it was 12000 nM; in data set [5] it was 5000 nM. Besides, the Tmax (in general, the time from dosing to the highest level) in data set [10] stood at 30 min; in [14], 4.98 min. The remaining at 0.5 h, 10 µM in data set [11] turned out to be 79%; in [20] it was 87%. Besides, the Cmax (as a rule, the peak of the concentration-time curve) was 432 nM in [12] and 6360 nM in data set [18]. The half-life (in general, the time in which the quantity being followed falls by half) in [13] was 34.2 min. For the same molecule, the Vdss (as a rule, a proportionality between amount in the body and measured concentration, not a real space) in data set [15] came to 0.25 L. In data set [17], the concentration stood at 432 nM. Further, in [19], the t1/2 was determined as 57 min.

Turning to `NCC1CCN(c2ncnc3[nH]cnc23)CC1`, the IC50 is above 50000 nM in [1], 890 nM in data set [2] and 290 nM in [4].

In the case of `NC(=O)C1CCN(c2ncnc3[nH]cnc23)CC1`, in data set [4], the IC50 amounted to 41000 nM.

For `NCC1(c2ccc(Cl)cc2)CCN(c2ncnc3[nH]ccc23)CC1`, the inhibition in data set [21], in data set [22], in data set [23], in [24], in data set [25] and in data set [26] was above 60% in each case. Further, the inhibition in data set [27] and in data set [28] was above 60% in each case. The IC50 stood at 1000 nM in data set [1], 5 nM in data set [2], 8 nM in data set [4] and 520 nM in data set [5].

Turning to `NC(c1ccc(Cl)cc1)C1CCN(c2ncnc3[nH]cnc23)CC1` (stereo not given), the IC50 in data set [1] was found to be 23000 nM; in data set [2] it was 27 nM; in data set [4], 71 nM.
